The subject of data set [1] is dengue virus type 2. Kind of data set: Antiviral activity against Dengue virus 2 D2Y98P infected in A129 mouse model of dengue viremia assessed as reduction in viral morbidity by measuring body weight at 100 mg/kg, po BID for 3 days measured day 3 postinfection by viral plaque assay relative to control. It counts as functional, organism-based.
Data set [2] deals with dengue virus type 2. Kind of data set: Antiviral activity against NS3 T606A mutant and NS4B V63L mutant containing Dengue virus 2 isolate P12-VI infected in human HuH7 cells using viral isolates selected by serial passaging in presence of (R)-5'-Chloro-3-((S)-1-(4-chlorophenyl)ethyl)-1'-(2-(dimethylamino)ethyl)-4,6-dihydrospiro[[1,2,3]triazolo[4,5-b]-pyridine-7,3'-indoline]-2',5(3H)-dione incubated for 3 days by viral reduction assay. Format: functional, organism-based. Conditions: Huh-7.

In the next data set the test system is dengue virus type 3. Kind of data set: Antiviral activity against Dengue virus 3 D3MY05-34640 infected in human HuH7 replicon cells expressing Renilla luciferase and neomycin-resistance genes assessed as reduction in viral replication incubated for 48 hrs by luciferase reporter replicon-based assay. Format: functional, organism-based. Conditions: D3MY05-34640, Huh-7, 48 h. An outline of the steps:
(§1)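 Huh7 cells stably carrying a Renilla luciferase/neomycin-resistance replicon (DENV-1 WestPac, DENV-2 NGC, DENV-3 D3MY05-34640 or DENV-4 D4MY01-22713). Cells seeded at 10k per well and incubated overnight at 37 °C, 5% CO2. Then exposed to 2-fold serial compound dilutions for 48 h, in duplicate. Luciferase read with a live-cell substrate. EC50 from four-parameter logistic fit.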

Data set [3] has as its system dengue virus type 2. Kind of data set: Antiviral activity against Dengue virus 2 NGC infected in human HuH7 replicon cells expressing Renilla luciferase and neomycin-resistance genes assessed as reduction in viral replication incubated for 48 hrs by luciferase reporter replicon-based assay. Conditions: Huh-7, 48 h. It counts as functional, organism-based. An outline of the steps: as §1

The nature of data set [4]: Clearance in Sprague-Dawley rat at 20 mg/kg, po measured up to 24 hrs by LC-MS/MS analysis. Conditions: in vivo. It counts as ADME, organism-based. In a few lines:
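Male SD rats, N = 3, fasted 12 h; oral 20 mg/kg (alongside a 10 mg/kg i.v. bolus arm) formulated as DMSO solution : 20% HP-β-CD in saline = 1:9. Plasma sampled at 15 min, 30 min, 1, 2, 4, 8 and 24 h. Levels measured by LC-MS/MS against an 8-point standard curve with 6 QCs; parameters from non-compartmental analysis.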

For data set [5], the system named is dengue virus type 2. Kind of data set: Resistance index, ratio of EC50 for antiviral activity against NS3 T606A mutant and NS4B V63L mutant containing Dengue virus 2 isolate P12-VI infected in human HuH7 cells using viral isolates selected by serial passaging in presence of (R)-5'-Chloro-3-((S)-1-(4-chlorophenyl)ethyl)-1'-(2-(dimethylamino)ethyl)-4,6-dihydrospiro[[1,2,3]triazolo[4,5-b]-pyridine-7,3'-indoline]-2',5(3H)-dione incubated for 3 days by viral reduction assay to EC50 for antiviral activity against Dengue virus 2 isolate P0 infected in human HuH7 cells incubated for 3 days by viral reduction assay. It counts as functional.

Data set [6] can be described thus: Cytotoxicity in human HuH7 replicon cells infected with Dengue virus 2 NGC assessed as reduction in cell viability incubated for 48 hrs by Cell-titer-Glo reagent based assay. Details: species or system Huh-7. In a few lines: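 Huh7 cells or Huh7 replicon cells plated, then held at 37 °C with 5% CO₂ overnight. Exposed to 2-fold serial compound dilutions for 48 h, in duplicate. Viability read with CellTiter-Glo and normalized to 0.45% DMSO wells set at 100%. CC50 from four-parameter logistic fit.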

A short description of data set [7]: Oral bioavailability n Sprague-Dawley rat at 20 mg/kg measured up to 24 hrs by LC-MS/MS analysis. Format: ADME, organism-based. Conditions: in vivo. In a few lines:
(§2)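 Male SD rats, n = 3, fasted 12 h, given 20 mg/kg orally. Comparison arm given 10 mg/kg as an iv bolus, n = 3. Both formulated in DMSO:20% HP-β-CD in saline (1:9). Plasma sampled from 15 min (5 min iv) to 24 h. Analysed by LC-MS/MS against an 8-point standard curve with 6 QCs. Parameters derived by non-compartmental analysis.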

Data set [8] is described as follows: Tmax in Sprague-Dawley rat at 20 mg/kg, po measured up to 24 hrs by LC-MS/MS analysis. Format: ADME, organism-based. Conditions: in vivo. In a few lines: as §2
Another data set relates to dengue virus type 1. Kind of data set: Antiviral activity against Dengue virus 1 WestPac infected in human HuH7 replicon cells expressing Renilla luciferase and neomycin-resistance genes assessed as reduction in viral replication incubated for 48 hrs by luciferase reporter replicon-based assay. It counts as functional, organism-based. Conditions: Huh-7, 48 h. An outline of the steps:
as §1

In data set [9] the test system is dengue virus type 2. Kind of data set: Antiviral activity against Dengue virus 2 NGC infected in human HuH7 cells incubated for 48 hrs by viral titer reduction assay. It counts as functional, organism-based. Conditions: Huh-7, 48 h. An outline of the steps: (§3)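 Huh7 cells seeded the day before, then infected with DENV-2 NGC or D2Y98P at MOI 0.3 in the presence of 2-fold serial compound dilutions, in triplicate. After 48 h at 37 °C, infectious virus in the culture fluid was titrated by plaque assay. EC50 from four-parameter logistic fit.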

Data set [10] has as its system dengue virus type 2. Put plainly: Antiviral activity against Dengue virus 2 D2Y98P infected in human HuH7 cells incubated for 48 hrs by viral titer reduction assay. It counts as functional, organism-based. Conditions: Huh-7, 48 h. An outline of the steps: as §3
For a further data set, the system named is dengue virus type 4. Put plainly: Antiviral activity against Dengue virus 4 D4MY01-22713 infected in human HuH7 replicon cells expressing Renilla luciferase and neomycin-resistance genes assessed as reduction in viral replication incubated for 48 hrs by luciferase reporter replicon-based assay. It counts as functional, organism-based. Conditions: D4MY01-22713, Huh-7, 48 h. In a few lines: as §1

The subject of data set [11] is dengue virus type 2. Kind of data set: Antiviral activity against Dengue virus 2 isolate P0 infected in human HuH7 cells incubated for 3 days by viral reduction assay. It counts as functional, organism-based. Conditions: isolate P0, Huh-7, 72 h.
Data set [12] concerns dengue virus type 2. Kind of data set: Antiviral activity against Dengue virus 2 D2Y98P infected in A129 mouse model of dengue viremia assessed as reduction in viral loads in sera at 100 mg/kg, po BID for 3 days measured day 3 postinfection by viral plaque assay relative to control. It counts as functional. In a few lines: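 A129 mice (IFN-α/β receptor knockout), 3 weeks old, n = 6 per group; DENV-2 D2Y98P stock grown in BHK-21 cells, 100 µL at 10⁷ PFU/ml given subcutaneously. Oral dosing started immediately, twice daily for 3 days, as a suspension in 2.5% DMSO, 50% PEG-400 and 47.5% DPBS, or vehicle alone. Retro-orbital bleed on day 3 p.i.; plasma viremia measured by plaque assay; unpaired parametric test.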

Activity calls are given as the source filed them. The rule behind the calls is not given here.

Take `CC(C)CCN1C(=O)[C@]2(CC(=O)Nc3c2nnn3[C@@H](C)c2ccc(Cl)cc2)c2cc(Cl)ccc21`: the result with dengue virus type 2 [1] was Active. Besides, the EC50 was 1960 nM with dengue virus type 2 [2]; 35 nM with dengue virus type 3; 160 nM in the data set with dengue virus type 2 [3]; 780 nM in the data set on dengue virus type 1; 100 to 108 nM with dengue virus type 2 [9]; 130 nM in the data set on dengue virus type 2 [10]. Besides, the EC50 was more than 5000 nM in the data set on dengue virus type 4 and 123 nM with dengue virus type 2 [11]. In data set [4], this compound showed a CL/F of 59.5 mL/min/kg. In addition, the “Ratio EC50” value in the data set on dengue virus type 2 [5] is 16. The CC50 at 48 h in data set [6] is more than 10000 nM. Further, the bioavailability in data set [7] was 30%. For the same compound, the Tmax in data set [8] was 1 h. Also, the log reduction in the data set on dengue virus type 2 [12] is 2.4.
